Experimental data reported in ChEMBL document CHEMBL1142148, “Antibiotic susceptibility profile of bifidobacteria as affected by oxgall, acid, and hydrogen peroxide stress” (2007).
In brackets after ≈: the same amount, converted by molar mass.

Key:
[1] = test system: Bifidobacterium bifidum; assay: Antimicrobial activity against 90 mins oxgall-stressed Bifidobacterium bifidum R0071 after 18 hrs; assay type: functional
Summary of the method: (§1)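 Cells pelleted from mid-log MRS culture and resuspended in MRS (initial pH 6.5) with 0.3% (wt/vol) oxgall for 90 min anaerobically at 37°C. They were then regrown in MRS pH 6.5 for 24 h (footnote: 18 h) anaerobically and tested for MIC by the same broth microdilution assay. Median of four repetitions.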

[2] = test system: Bifidobacterium thermophilum; assay: Antimicrobial activity against 90 mins oxgall-stressed Bifidobacterium thermophilum ATCC 25866 after 18 hrs; assay type: functional; summary of the method: as §1
[3] = test system: Bifidobacterium bifidum; assay: Antimicrobial activity against Bifidobacterium bifidum R0071; assay type: functional
Summary of the method: (§2)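 Broth microdilution in MRS plus 0.05% L-cysteine-HCl. Mid-log culture adjusted to OD650 0.1, giving about 2.5 × 10^4 to 5.0 × 10^4 CFU/well, then added to twofold serial dilutions of agent. Plates incubated anaerobically at 37°C for 18 h and read at OD650. MIC is the lowest concentration matching the uninoculated blank OD, taken as the median of four repeats.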

[4] = test system: Bifidobacterium bifidum; assay: Antimicrobial activity against Bifidobacterium bifidum BB12; assay type: functional; summary of the method: as §2
[5] = Antimicrobial activity against 90 mins oxgall-stressed Bifidobacterium infantis ATCC 15697 after 18 hrs; assay type: functional, Bifidobacterium longum subsp. infantis; conditions: Bifidobacterium longum; summary of the method: as §1
[6] = test system: Bifidobacterium longum; assay: Antimicrobial activity against 90 mins hydrogen peroxide-stressed Bifidobacterium longum P/N 601377 after 18 hrs; assay type: functional
Summary of the method: (§3)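 Stress applied for 90 min at 37°C under anaerobic conditions, using MRS (initial pH 6.5) containing H2O2 at each strain's own inhibitory concentration. The H2O2 level was set beforehand by microplate tolerance testing. Challenged cells were regrown in MRS for 24 h (footnote: 18 h) before MIC testing by broth microdilution. Median of four repetitions.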

[7] = test system: Bifidobacterium breve; assay: Antimicrobial activity against Bifidobacterium breve R0070; assay type: functional; summary of the method: as §2
[8] = test system: Bifidobacterium breve; assay: Antimicrobial activity against 90 mins oxgall-stressed Bifidobacterium breve R0070 after 18 hrs; assay type: functional; summary of the method: as §1
[9] = test system: Bifidobacterium breve; assay: Antimicrobial activity against 60 min 1 M HCl-stressed Bifidobacterium breve ATCC 15700 after 18 hrs; assay type: functional
Summary of the method: (§4)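 Mid-log MRS culture pelleted and resuspended in MRS broth brought to pH 2.0 with 1 M HCl, held anaerobically at 37°C for 60 min, then subcultured in MRS (pH 6.5) for 24 h anaerobically before MIC testing by broth microdilution (as for unstressed cells). Table footnote gives 18 h anaerobic regrowth after the stress. MIC is the median of four repetitions.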

[10] = test system: Bifidobacterium longum; assay: Antimicrobial activity against 90 mins oxgall-stressed Bifidobacterium longum ATCC 15708 after 18 hrs; assay type: functional; summary of the method: as §1
[11] = test system: Bifidobacterium pseudolongum; assay: Antimicrobial activity against 90 mins oxgall-stressed Bifidobacterium pseudolongum ATCC 25562 after 18 hrs; assay type: functional; summary of the method: as §1
[12] = test system: Bifidobacterium breve; assay: Antimicrobial activity against Bifidobacterium breve ATCC 15700; assay type: functional; summary of the method: as §2
[13] = test system: Bifidobacterium longum; assay: Antimicrobial activity against 60 min 1 M HCl-stressed Bifidobacterium longum P/N 601377 after 18 hrs; assay type: functional; summary of the method: as §4
[14] = test system: Bifidobacterium bifidum; assay: Antimicrobial activity against 90 mins hydrogen peroxide-stressed Bifidobacterium bifidum BB12 after 18 hrs; assay type: functional; summary of the method: as §3
[15] = test system: Bifidobacterium pseudolongum; assay: Antimicrobial activity against 60 min 1 M HCl-stressed Bifidobacterium pseudolongum ATCC 25562 after 18 hrs; assay type: functional; summary of the method: as §4
[16] = test system: Bifidobacterium animalis; assay: Antimicrobial activity against 90 mins oxgall-stressed Bifidobacterium animalis ATCC 27536 after 18 hrs; assay type: functional; summary of the method: as §1
[17] = test system: Bifidobacterium thermophilum; assay: Antimicrobial activity against 60 min 1 M HCl-stressed Bifidobacterium thermophilum ATCC 25866 after 18 hrs; assay type: functional; summary of the method: as §4
[18] = test system: Bifidobacterium longum; assay: Antimicrobial activity against Bifidobacterium longum P/N 601377; assay type: functional; summary of the method: as §2
[19] = test system: Bifidobacterium breve; assay: Antimicrobial activity against 90 mins oxgall-stressed Bifidobacterium breve ATCC 15700 after 18 hrs; assay type: functional; summary of the method: as §1
[20] = test system: Bifidobacterium longum; assay: Antimicrobial activity against 90 mins oxgall-stressed Bifidobacterium longum ATCC 15707 after 18 hrs; assay type: functional; summary of the method: as §1
[21] = test system: Bifidobacterium thermophilum; assay: Antimicrobial activity against 90 mins hydrogen peroxide-stressed Bifidobacterium thermophilum ATCC 25866 after 18 hrs; assay type: functional; summary of the method: as §3
[22] = test system: Bifidobacterium longum; assay: Antimicrobial activity against 90 mins oxgall-stressed Bifidobacterium longum P/N 601377 after 18 hrs; assay type: functional; summary of the method: as §1
[23] = test system: Bifidobacterium longum; assay: Antimicrobial activity against Bifidobacterium longum ATCC 15707; assay type: functional; summary of the method: as §2
[24] = test system: Bifidobacterium longum; assay: Antimicrobial activity against Bifidobacterium longum ATCC 15708; assay type: functional; summary of the method: as §2
[25] = test system: Bifidobacterium animalis; assay: Antimicrobial activity against 60 min 1 M HCl-stressed Bifidobacterium animalis ATCC 27536 after 18 hrs; assay type: functional; summary of the method: as §4
[26] = test system: Bifidobacterium longum; assay: Antimicrobial activity against 90 mins hydrogen peroxide-stressed Bifidobacterium longum ATCC 15707 after 18 hrs; assay type: functional; summary of the method: as §3
[27] = test system: Bifidobacterium pseudolongum; assay: Antimicrobial activity against Bifidobacterium pseudolongum ATCC 25562; assay type: functional; summary of the method: as §2
[28] = test system: Bifidobacterium bifidum; assay: Antimicrobial activity against Bifidobacterium bifidum ATCC 15696; assay type: functional; summary of the method: as §2
[29] = test system: Bifidobacterium bifidum; assay: Antimicrobial activity against 60 min 1 M HCl-stressed Bifidobacterium bifidum R0071 after 18 hrs; assay type: functional; summary of the method: as §4
[30] = Antimicrobial activity against Bifidobacterium infantis ATCC 15697; assay type: functional, Bifidobacterium longum subsp. infantis; conditions: Bifidobacterium longum; summary of the method: as §2
[31] = test system: Bifidobacterium animalis; assay: Antimicrobial activity against 90 mins hydrogen peroxide-stressed Bifidobacterium animalis ATCC 27536 after 18 hrs; assay type: functional; summary of the method: as §3
[32] = test system: Bifidobacterium breve; assay: Antimicrobial activity against 60 min 1 M HCl-stressed Bifidobacterium breve R0070 after 18 hrs; assay type: functional; summary of the method: as §4
[33] = test system: Bifidobacterium breve; assay: Antimicrobial activity against 90 mins hydrogen peroxide-stressed Bifidobacterium breve R0070 after 18 hrs; assay type: functional; summary of the method: as §3
[34] = Antimicrobial activity against 60 min 1 M HCl-stressed Bifidobacterium infantis ATCC 15697 after 18 hrs; assay type: functional, Bifidobacterium longum subsp. infantis; conditions: Bifidobacterium longum; summary of the method: as §4
[35] = test system: Bifidobacterium breve; assay: Antimicrobial activity against 90 mins hydrogen peroxide-stressed Bifidobacterium breve ATCC 15700 after 18 hrs; assay type: functional; summary of the method: as §3
[36] = test system: Bifidobacterium longum; assay: Antimicrobial activity against 60 min 1 M HCl-stressed Bifidobacterium longum R0175 after 18 hrs; assay type: functional; summary of the method: as §4
[37] = test system: Bifidobacterium thermophilum; assay: Antimicrobial activity against Bifidobacterium thermophilum ATCC 25866; assay type: functional; summary of the method: as §2
[38] = test system: Bifidobacterium longum; assay: Antimicrobial activity against Bifidobacterium longum R0175; assay type: functional; summary of the method: as §2
[39] = test system: Bifidobacterium longum; assay: Antimicrobial activity against 90 mins hydrogen peroxide-stressed Bifidobacterium longum ATCC 15708 after 18 hrs; assay type: functional; summary of the method: as §3
[40] = test system: Bifidobacterium bifidum; assay: Antimicrobial activity against 60 min 1 M HCl-stressed Bifidobacterium bifidum BB12 after 18 hrs; assay type: functional; summary of the method: as §4
[41] = test system: Bifidobacterium longum; assay: Antimicrobial activity against 60 min 1 M HCl-stressed Bifidobacterium longum ATCC 15707 after 18 hrs; assay type: functional; summary of the method: as §4
[42] = test system: Bifidobacterium bifidum; assay: Antimicrobial activity against 90 mins oxgall-stressed Bifidobacterium bifidum BB12 after 18 hrs; assay type: functional; summary of the method: as §1
[43] = test system: Bifidobacterium longum; assay: Antimicrobial activity against 90 mins hydrogen peroxide-stressed Bifidobacterium longum R0175 after 18 hrs; assay type: functional; summary of the method: as §3
[44] = test system: Bifidobacterium animalis; assay: Antimicrobial activity against Bifidobacterium animalis ATCC 27536; assay type: functional; summary of the method: as §2
[45] = test system: Bifidobacterium bifidum; assay: Antimicrobial activity against 90 mins oxgall-stressed Bifidobacterium bifidum ATCC 15696 after 18 hrs; assay type: functional; summary of the method: as §1
[46] = test system: Bifidobacterium bifidum; assay: Antimicrobial activity against 90 mins hydrogen peroxide-stressed Bifidobacterium bifidum R0071 after 18 hrs; assay type: functional; summary of the method: as §3
[47] = test system: Bifidobacterium longum; assay: Antimicrobial activity against 90 mins oxgall-stressed Bifidobacterium longum R0175 after 18 hrs; assay type: functional; summary of the method: as §1

Work on `NC[C@H]1O[C@H](O[C@H]2[C@H](O)[C@@H](O[C@H]3O[C@H](CO)[C@@H](O)[C@H](N)[C@H]3O)[C@H](N)C[C@@H]2N)[C@H](O)[C@@H](O)[C@@H]1O` [KANAMYCIN] yielded an MIC [1] of 500 µg/mL (≈ 1030 µM), an MIC [2] of 500 µg/mL (≈ 1030 µM) and an MIC [3] of 500 µg/mL (≈ 1030 µM). The MIC [4] was > 500 µg/mL, the MIC [5] was > 500 µg/mL and the MIC [6] was 250 µg/mL (≈ 516 µM). The MIC [7] was 500 µg/mL (≈ 1030 µM), the MIC [8] was 500 µg/mL (≈ 1030 µM) and the MIC [9] was 500 µg/mL (≈ 1030 µM). The MIC [10] was 500 µg/mL (≈ 1030 µM), the MIC [11] was 500 µg/mL (≈ 1030 µM) and the MIC [12] was > 500 µg/mL. For the same compound, the MIC [13] was 250 µg/mL (≈ 516 µM), the MIC [14] was 500 µg/mL (≈ 1030 µM) and the MIC [15] was 250 µg/mL (≈ 516 µM). For the same compound, the MIC [16] was 500 µg/mL (≈ 1030 µM), the MIC [17] was 500 µg/mL (≈ 1030 µM) and the MIC [18] was 250 µg/mL (≈ 516 µM). It also gave an MIC [19] of 500 µg/mL (≈ 1030 µM), an MIC [20] of 250 µg/mL (≈ 516 µM) and an MIC [21] of 500 µg/mL (≈ 1030 µM). It also gave an MIC [22] of 250 µg/mL (≈ 516 µM), an MIC [23] of 500 µg/mL (≈ 1030 µM) and an MIC [24] of 500 µg/mL (≈ 1030 µM). The MIC [25] was 500 µg/mL (≈ 1030 µM), the MIC [26] was 500 µg/mL (≈ 1030 µM) and the MIC [27] was > 500 µg/mL. The MIC [28] was > 500 µg/mL, the MIC [29] was 0.98 µg/mL (≈ 2.02 µM) and the MIC [30] was > 500 µg/mL. For the same compound, the MIC [31] was 500 µg/mL (≈ 1030 µM), the MIC [32] was 500 µg/mL (≈ 1030 µM) and the MIC [33] was 500 µg/mL (≈ 1030 µM). For the same compound, the MIC [34] was 500 µg/mL (≈ 1030 µM), the MIC [35] was > 500 µg/mL and the MIC [36] was 250 µg/mL (≈ 516 µM). The MIC [37] was > 500 µg/mL, the MIC [38] was 500 µg/mL (≈ 1030 µM) and the MIC [39] was 500 µg/mL (≈ 1030 µM). It also gave an MIC [40] of 250 µg/mL (≈ 516 µM), an MIC [41] of 500 µg/mL (≈ 1030 µM) and an MIC [42] of 500 µg/mL (≈ 1030 µM). The MIC [43] was 500 µg/mL (≈ 1030 µM), the MIC [44] was 500 µg/mL (≈ 1030 µM) and the MIC [45] was 125 µg/mL (≈ 258 µM). For the same compound, the MIC [46] was 500 µg/mL (≈ 1030 µM) and the MIC [47] was 500 µg/mL (≈ 1030 µM).
